# Experimental data gathered from unrelated publications.
# Target: Protein kinase C iota type (PRKCI, Homo sapiens, UniProt P41743)
# Residues used in one study (P41743 1-596): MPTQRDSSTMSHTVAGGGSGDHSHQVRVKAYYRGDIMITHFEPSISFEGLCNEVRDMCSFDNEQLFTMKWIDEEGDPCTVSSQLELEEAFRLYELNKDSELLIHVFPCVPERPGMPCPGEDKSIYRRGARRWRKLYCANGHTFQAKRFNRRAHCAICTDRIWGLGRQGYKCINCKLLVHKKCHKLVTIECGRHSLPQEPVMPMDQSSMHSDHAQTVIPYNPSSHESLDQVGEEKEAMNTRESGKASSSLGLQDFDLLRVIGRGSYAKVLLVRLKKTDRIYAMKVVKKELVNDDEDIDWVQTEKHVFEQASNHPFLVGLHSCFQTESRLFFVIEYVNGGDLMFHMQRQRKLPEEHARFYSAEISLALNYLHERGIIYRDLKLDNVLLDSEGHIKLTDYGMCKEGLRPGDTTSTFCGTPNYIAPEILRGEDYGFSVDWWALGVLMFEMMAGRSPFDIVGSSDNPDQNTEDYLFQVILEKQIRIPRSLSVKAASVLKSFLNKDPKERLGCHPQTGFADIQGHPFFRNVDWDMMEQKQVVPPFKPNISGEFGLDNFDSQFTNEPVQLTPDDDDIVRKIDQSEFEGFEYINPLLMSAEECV
effect on,mode,technique,tested at,setting,measurement,value,SMILES
cell-free assay,inhibitor,,0.1 µM,lysate,inhibition,7.26%,Cc1cc(O)c(-c2ccc([C@@H](C)CN(C)C)cc2)c2c1[nH]c(=O)c1sccc12
binding,,,1 µM,,remaining binding,63%,COc1ccc2[nH]c3c4[nH]c5ccc(OC)cc5c4c4c(c3c2c1)C(=O)NC4=O
binding,,competition with immobilised ligand,0.5 µM,,remaining binding,91%,CCCCC(=O)Nc1ccc(-c2ccc3ncn(CCC)c(=O)c3c2)cn1
binding,,,1 µM,,remaining binding,74%,CN1CCN(C(=O)c2ccc(NC(=O)Nc3ccc(N(C)c4ccnc(Nc5ccc(CS(C)(=O)=O)cc5)n4)cc3)cc2)CC1
enzyme activity,inhibitor,,1 µM,,inhibition,0%,CC#CC(=O)N1CCC[C@H]1c1nc(-c2ccc(C(=O)Nc3ccccn3)cc2)c2c(N)nccn12
binding,,,0.1 µM,,remaining binding,95%,C1=C/COCc2cc(ccc2OCCN2CCCC2)Nc2nccc(n2)-c2cccc(c2)COC/1
enzyme activity,inhibitor,,1 µM,,activity vs control,107%,CC(C)S(=O)(=O)c1ccc2nccc(Nc3ccc4sc(C5CCCC5)nc4c3)c2c1
enzyme activity,inhibitor,,1 µM,,inhibition,43%,CO[C@@H]1[C@H](N(C)C(=O)c2ccccc2)C[C@H]2O[C@]1(C)n1c3ccccc3c3c4c(c5c6ccccc6n2c5c31)C(=O)NC4
